Measurements collected from several papers.

c1cc([C@H]2CC[C@]3(CC2)OO[C@]2(O3)C3CC4CC(C3)CC2C4)ccc1OCCN1CCOCC1  Cmax (human, plasma; oral, 1200 mg, patients): 1500 ng/mL
Cc1ncc2n1-c1ccc(Cl)cc1C(c1ccccc1F)=NC2  Cmax (human, plasma; oral, 2 mg, single dose): 9.74 ng/mL
COc1ccc2c(c1)[C@]13CCCC[C@@H]1[C@H](C2)N(C)CC3  efflux ratio (Caco-2; 10 µM, pH 6.5): 2
CN1CCCCC1Cn1cc(C(=O)c2cc([N+](=O)[O-])ccc2I)c2ccccc21 (racemic)  Tmax (mouse, brain; intravenous, 25 mg/kg): 15 min
CC[C@H](C)[C@H](NC(=O)[C@H](CC(C)C)NC(=O)[C@H](Cc1c[nH]c2ccccc12)NC(=O)[C@H](CCC(N)=O)NC(=O)[C@@H](NC(=O)[C@H](Cc1ccccc1)NC(=O)[C@H](C)NC(=O)[C@H](CCCCNC(=O)COCCOCCNC(=O)COCCOCCNC(=O)CC[C@H](NC(=O)CCCCCCCCCCCCCCCCCCC(=O)O)C(=O)O)NC(=O)[C@H](CCC(N)=O)NC(=O)[C@H](C)NC(=O)[C@@H](NC(=O)[C@H](CCCCN)NC(=O)[C@H](CC(=O)O)NC(=O)[C@H](CC(C)C)NC(=O)C(C)(C)NC(=O)[C@@H](NC(=O)[C@H](CO)NC(=O)[C@H](Cc1ccc(O)cc1)NC(=O)[C@H](CC(=O)O)NC(=O)[C@H](CO)NC(=O)[C@@H](NC(=O)[C@H](Cc1ccccc1)NC(=O)[C@@H](NC(=O)CNC(=O)[C@H](CCC(=O)O)NC(=O)C(C)(C)NC(=O)[C@@H](N)Cc1ccc(O)cc1)[C@@H](C)O)[C@@H](C)O)[C@@H](C)CC)[C@@H](C)CC)C(C)C)C(=O)N[C@@H](C)C(=O)NCC(=O)NCC(=O)N1CCC[C@H]1C(=O)N[C@@H](CO)C(=O)N[C@@H](CO)C(=O)NCC(=O)N[C@@H](C)C(=O)N1CCC[C@H]1C(=O)N1CCC[C@H]1C(=O)N1CCC[C@H]1C(=O)N[C@@H](CO)C(N)=O  Cmax (human, plasma; subcutaneous, 1.5 mg, multiple doses, healthy volunteers): 198 ng/mL
O=C(NCc1ccc(F)cc1)c1cccc(Nc2ccc(-c3ccccc3)nn2)c1  CC50 (FRT; cell growth or viability, MTS; 48 h): > 100 µM
N=C(N)NCCC[C@@H](NC(=O)[C@@H](N)Cc1ccccc1)C(=O)N[C@@H](Cc1ccccc1)C(=O)N[C@@H](CCCCN)C(N)=O  Cmax (human, plasma; subcutaneous, 25 mg, patients): 973 ng/mL
N=c1c2c(-c3ccccc3)c(-c3ccccc3)n(Cc3ccccc3)c2ncn1[C@H]1CC[C@H](O)CC1  bioavailability (male cynomolgus monkey, plasma; oral, 1 mg/kg, single dose): > 80%
CCOC(=O)c1c(NCc2ccc(SC)cc2)c2cccc(C)c2[nH]c1=O  CC50 (FRT; cell growth or viability, MTS; 48 h): 91.6 µM
